NOD2 RIPK2 PPI – blocks binding of human NOD2 to RIPK2; O43353; CHO BLA complementation NOD2-RIPK2, CCF4 ratio; inhibition, % at 4.98 µM; 360,000 compounds, 0.38% hits; AID 624267; in the data active = inhibition above about 21%;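 note: 0% = vehicle only and 100% = reference blocker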
UPR CHOP act – activators of apoptotic arm of unfolded protein response (CHOP); CHO-CHOP luciferase reporter, UPR activation, luminescence; percent of tunicamycin response over DMSO baseline; activation, % at 10 µM; 330,000 compounds, 0.34% hits;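 active = at 10 µM dose, activation of 40% or more, normalized to positive control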;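 note: 100% = tunicamycin at 10 µg/mL and 0% = DMSO alone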
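assay system = CHO CHOP reporter cells | amount = 500 CHO-CHOP cells per well | buffer or medium = F12 with 10% FBS | incubation = 16-18 h cell attachment, then 6 h compound exposure, 37 °C | detection = luminescence read with Steady-Glo | read-out = percent activation relative to tunicamycin control | controls = tunicamycin high control, DMSO low control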
TLR9-MyD88 inh – blocks human TLR9 binding to MyD88; CHO BLA complementation TLR9-MyD88, CCF4 FRET ratio; AID 504734; inhibition, % at 4.98 µM; 340,000 compounds, 0.21% hits;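 active = inhibition above the mean over all tested compounds plus 3 SD, cut at about 21% in these data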;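 note: 0% = DMSO only wells and 100% = clavulanate BLA inhibitor control wells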
XBP1 UPR activ – activators of adaptive arm of unfolded protein response (XBP1); CHO-XBP1 luciferase reporter, IRE1-XBP1 UPR activation, luminescence; percent of tunicamycin response, DMSO as zero; activation, % at 20 µM; 330,000 compounds, 0.33% hits; AID 463104;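 active = versus positive control, 20 µM dose yields 30% or more activation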;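 note: 100% = tunicamycin at 10 µg/mL and 0% = DMSO only wells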
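Assay system: IRE1-XBP1 luciferase reporter CHO line. Input: 1000 cells/well. Buffer or medium: F12 with 10% serum. Doses: 20 µM, 1% DMSO. Times: overnight seeding at 37 °C, 6 h compound treatment at 37 °C. Technique: Steady-Glo luciferase glow luminescence, 10 min after reagent addition.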
CHOP inhibitor – CHOP inhibition in unfolded protein response; CHO-K1 CHOP-promoter luciferase, tunicamycin-induced, 15-18 h; inhibition, % at 10 µM; 220,000 compounds, 3.8% hits; AID 2732;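 active = compounds that reduced the stress-induced luciferase reporter signal by more than about 70% of percent inhibition, limit read from the data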;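 note: 0% = tunicamycin plus vehicle and 100% = wells without tunicamycin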
TLR4 MyD88 comp – blocks binding of human TLR4 to MyD88. inhibition, % at 8.4 µM. O00206+Q99836. HeLa CL3-4 TLR4/MyD88 BLA complementation, FRET ratio. 200,000 compounds, 0.18% hits; in the data active = inhibition above about 25%;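 note: 0% = vehicle and 100% = reference inhibitor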
Starred values were filed as active, the others as inactive; . = no result shown. The entries come from a sample that favours hits as a whole.

SMILES	NOD2 RIPK2 PPI	UPR CHOP act	TLR9-MyD88 inh	XBP1 UPR activ	CHOP inhibitor	TLR4 MyD88 comp
CC(C)C[C@@H](CO)NS(=O)(=O)c1cc(Cl)ccc1F	-10	.	-8	.	.	.
COCCNC(=O)C1(C)CCCN(Cc2c(C)nn(-c3ccccc3)c2C)C1 (stereo not given)	-2	.	.	.	.	.
CCc1ccccc1NCC(=O)Nc1ccc(Cl)c(C(F)(F)F)c1	-4	0	-1	0	79*	-12
Cc1ccc(-c2noc(CN3CCN(c4ccccc4F)CC3)n2)cc1	-2	1	17	-1	74*	-6
COC(=O)CSc1nnc(-c2sc3ccccc3c2Cl)o1	-12	-6	1	-3	70*	-4
COc1ccccc1C1CC(c2cccs2)=Nc2ccccc2S1 (stereo not given)	7	2	0	3	84*	5
O=c1[nH]nc(CNc2ccc(Cl)cc2Cl)c2ccccc12	-4	-1	-8	-1	71*	-10
O=C(NCc1ccco1)c1ccc(N2CCCCC2)c([N+](=O)[O-])c1	-16	6	2	4	70*	-13
COc1ccccc1Cc1c(-c2ccco2)nc2c3ccccc3ccn12	-4	.	.	.	.	.
CCOc1ccc(-c2ccc(/C=C3/C(=N)N4C(C)=CSC4=NC3=O)o2)c([N+](=O)[O-])c1	-1	4	-6	3	88*	0
O=C(c1ccccc1)N1CCN(C(=O)c2ccccc2)c2ccccc21	-20	.	-11	.	.	.
COc1ccc(CNC(=O)Cn2nc(C(F)(F)F)c3c2CCC3)cc1	5	-1	-6	0	-4	7
Cc1occc1C(=O)N1CCN(c2ccc(Cl)c(Cl)c2)CC1	-5	2	-5	-1	75*	-13
N#CC(Sc1ccccn1)c1ccc(Cl)cc1Cl (stereo not given)	-13	-1	3	0	74*	7
O=[N+]([O-])c1cc(S(=O)(=O)N2CCCC2)ccc1O	-15	2	6	-2	-59	-12
COCCOC(=O)c1c(C)oc2ccc(O)c(CN3CCC(C)CC3)c12 (tested in a mixture with another compound)	-12	.	3	.	.	.
COc1ccc(NC(=O)c2cc(-c3cc(C)ccc3O)n[nH]2)cc1Cl	2	0	-3	5	78*	-14
COc1ccc(CNCc2ccco2)cc1OCc1ccccc1	-1	3	8	-4	18	0
COc1ccccc1Nc1nnc(SCC(=O)Nc2cc(C)on2)s1	-5	-3	1	0	95*	4
Cc1cccc(C(O)c2ncc(-c3ccccc3F)[nH]2)c1C (stereo not given)	-4	.	.	.	.	.
COc1cc(C(=O)C(=O)N2CCN(c3ccccc3)CC2)cc(OC)c1OC	6	.	.	.	.	.
Cc1ccc(CCNC(=O)C2CCN(S(=O)(=O)c3ccc4c(c3)oc(=O)n4C)CC2)cc1	-11	3	-6	-2	.	.
O=C(Nc1cccc(F)c1)c1c(F)c(F)c(F)c(F)c1F	7	-3	1	-2	79*	3
N#CC1=C(N)Oc2cc(O)ccc2C1c1ccccc1 (stereo not given)	8	-2	9	-2	21	-2
CC1CCN(S(=O)(=O)c2ccc(Cl)cc2Br)CC1	-13	-1	-10	1	78*	-4
SMILES	NOD2 RIPK2 PPI	UPR CHOP act	TLR9-MyD88 inh	XBP1 UPR activ	CHOP inhibitor	TLR4 MyD88 comp
CN(C)CCN1CCN(C(c2cc3ccccc3o2)c2nnnn2C(C)(C)C)CC1 (stereo not given)	6	.	.	.	.	.
Cc1cc(C)cc(NC(=O)Nc2ccc(-n3ccc(C(F)(F)F)n3)cc2)c1	-1	3	8	-1	83*	.
O=c1[nH]nc(Cc2ccc(Cl)cc2Cl)c2ccccc12	-4	-1	-2	-2	80*	0
C=CC[n+]1c(/C=C2\C=Cc3cc(C)ccc3N2CC)ccc2ccccc21	-4	21	-9	6	72*	8
CCCS(=O)(=O)NC(=O)C1(C)CCN(C(=O)c2cc(C(C)(C)C)nn2C)C1 (stereo not given)	-4	.	.	.	.	.
CCn1c(C)cc(/C=C2\SC(=O)N(CC(=O)Nc3ccc(C)c(C)c3)C2=O)c1C	-7	2	-3	0	93*	-8
COc1cccc(-c2nc(Oc3cccc(C)c3C)c3ccccc3n2)c1O	4	20	1	19	82*	3
CC(=C\c1ccccc1)/C=C1/SC(=S)N(CCC(=O)Nc2ccccn2)C1=O	.	0	.	-3	9	4
Cc1ccc(-c2nc(-c3cccnc3)no2)c(C)c1	1	3	-5	1	73*	-13
Cc1ccc(C2=NNC3(CCOC(C)(C)C3)S2)cc1 (stereo not given)	2	40	10	4	-51	-27
COc1ccc(NC(=O)C2Cc3c(-c4ccc(NC(C)=O)cc4)ccnc3O2)cn1 (stereo not given)	9	.	.	.	.	.
Cc1cc(C)c2c(CC(=O)Nc3nccs3)coc2c1	1	-2	4	4	82*	1
CCc1ccc(S(=O)(=O)NCc2csc(-c3ccccc3)n2)s1	3	-1	-4	-1	73*	0
CCCCOc1ccc(CNn2c(C)nc3ccccc3c2=O)cc1	3	1	-3	-2	81*	4
Cc1cccc(N/C(N)=N/c2nc(C(F)(F)F)cc(C(F)(F)F)n2)c1	-7	-2	2	0	0	12
Cc1ccc(S(=O)(=O)NNC2CC(=O)N(c3ccc(Br)cc3)C2=O)cc1 (stereo not given)	4	-2	-2	0	73*	8
COc1cc(C(=O)O/N=C2/C=C(C)C(=O)C=C2C)cc(OC)c1OC	0	96*	0	-5	-55	-8
Cc1ccc(N=Cc2c(O)c3ccccc3oc2=O)c(C)c1	9	21	1	7	.	.
Cc1ccn2c(Nc3ccc4c(c3)OCO4)c(-c3ccccn3)nc2c1	-6	9	-2	3	78*	3
C=CC(C)Sc1nc2c(c(=O)n(C)c(=O)n2C)n1Cc1ccccc1Cl (stereo not given)	-1	-2	-2	-2	83*	-1
Cc1ccc(-c2cc(C(F)F)nc(NCc3cccs3)n2)cc1	1	1	-2	-2	91*	-2
Cc1nn(-c2nc3ccccc3[nH]2)c(=O)c2ccccc12	-4	.	-7	.	98*	-14
